Molecules are shown by their SMILES.

These results are taken from ChEMBL document CHEMBL4190234, “Design, synthesis and anticancer activity of new monastrol analogues bearing 1,3,4-oxadiazole moiety” (Eur J Med Chem, 2017).

Assay [1] relates to HL-60(TB). Description: Growth inhibition of human HL-60(TB) cells incubated for 24 hrs by MTT assay. It is filed as functional, cell-based. Particulars: HL-60, 24 h. Put shortly:
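Cells at 1.2-1.8×10^4 cells/ml in DMEM with 10% FBS, 10 µg/ml insulin and 1% penicillin/streptomycin, plated overnight at 37°C. Serial 10-fold dilutions added to 0.01–100 µM final, medium as negative control, 24 h. MTT (5 mg/ml) added for 4 h, formazan dissolved in acid-isopropanol, A490 read. Eight separate experiments; percent viable cells used to derive IC50.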
(In general: Formazan colour is commonly taken as a measure of viable cells.)

The test system of assay [2] is MOLT-4. Description: Growth inhibition of human MOLT4 cells incubated for 24 hrs by MTT assay. It is filed as functional, cell-based. Particulars: MOLT-4, 24 h.
In assay [3] the test system is MOLT-4. Description: Cell cycle arrest in human MOLT4 cells assessed as accumulation at S phase at 0.43 uM after 24 hrs by propidium iodide staining based flow cytometry (reference value: 20.55%). It is filed as functional. The essentials:
(§1)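 MOLT-4 cells (1×10^6) exposed 24 h to 0.160 or 0.430 μM test agent, DMSO (0.002%) control; trypsinized, washed in ice-cold PBS, fixed in ice-cold 70% ethanol ≥2 h at 4°C, washed, stained with propidium iodide DNA kit; cell cycle distribution (pre-G, G0/G1, S, G2/M) by flow cytometry.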

Assay [4] concerns MOLT-4. Description: Cell cycle arrest in human MOLT4 cells assessed as accumulation of apoptotic cells in pre-G phase at 0.43 uM after 24 hrs by propidium iodide staining based flow cytometry (reference value: 0.88%). It is filed as functional. The essentials:
as §1
On the technique in general: A flow cytometer gives signals particle by particle.

Assay [5] relates to HL-60(TB). The assay is described as follows: Induction of apoptosis in human HL-60(TB) cells assessed as necrotic cells at 0.294 uM after 24 hrs by Annexin V-FITC/propidium iodide staining based flow cytometry (reference value: 0.2%). It is filed as functional.
In assay [6] the test system is HL-60(TB). The assay is described as follows: Cell cycle arrest in human HL-60(TB) cells assessed as accumulation of apoptotic cells in pre-G phase at 0.294 uM after 24 hrs by propidium iodide staining based flow cytometry (reference value: 1.44%). Type of assay: functional.
Assay [7] has as its system MOLT-4. Description: Cell cycle arrest in human MOLT4 cells assessed as accumulation at G0/G1 phase at 0.43 uM after 24 hrs by propidium iodide staining based flow cytometry (reference value: 74.22%). Type of assay: functional. Put shortly: as §1
In assay [8] the test system is MOLT-4. The assay is described as follows: Induction of apoptosis in human MOLT4 cells assessed as necrotic cells at 0.43 uM after 24 hrs by Annexin V-FITC/propidium iodide staining based flow cytometry (reference value: 0.11%). Type of assay: functional.
Assay [9] deals with HL-60(TB). The assay is described as follows: Induction of apoptosis in human HL-60(TB) cells assessed as late apoptotic cells at 0.294 uM after 24 hrs by Annexin V-FITC/propidium iodide staining based flow cytometry (reference value: 0.39%). Type of assay: functional.
The test system of assay [10] is HL-60(TB). Description: Cell cycle arrest in human HL-60(TB) cells assessed as accumulation at G0/G1 phase at 0.294 uM after 24 hrs by propidium iodide staining based flow cytometry (reference value: 68.43%). It is filed as functional.
The subject of assay [11] is MOLT-4. The assay is described as follows: Induction of apoptosis in human MOLT4 cells assessed as late apoptotic cells at 0.43 uM after 24 hrs by Annexin V-FITC/propidium iodide staining based flow cytometry (reference value: 0.24%). Type of assay: functional.
The test system of assay [12] is HL-60(TB). The assay is described as follows: Cell cycle arrest in human HL-60(TB) cells assessed as accumulation at G2/M phase at 0.294 uM after 24 hrs by propidium iodide staining based flow cytometry (reference value: 7.29%). Type of assay: functional.
In assay [13] the test system is HL-60(TB). Description: Cell cycle arrest in human HL-60(TB) cells assessed as accumulation at S phase at 0.294 uM after 24 hrs by propidium iodide staining based flow cytometry (reference value: 22.84%). It is filed as functional.
For assay [14], the system named is MOLT-4. The assay is described as follows: Induction of apoptosis in human MOLT4 cells assessed as early apoptotic cells at 0.43 uM after 24 hrs by Annexin V-FITC/propidium iodide staining based flow cytometry (reference value: 0.53%). Type of assay: functional.
For assay [15], the system named is HL-60(TB). Description: Induction of apoptosis in human HL-60(TB) cells assessed as early apoptotic cells at 0.294 uM after 24 hrs by Annexin V-FITC/propidium iodide staining based flow cytometry (reference value: 0.84%). Type of assay: functional.
In assay [16] the test system is MOLT-4. The assay is described as follows: Induction of apoptosis in human MOLT4 cells assessed as live cells at 0.43 uM after 24 hrs by Annexin V-FITC/propidium iodide staining based flow cytometry (reference value: 99.12%). It is filed as functional.
In assay [17] the test system is HL-60(TB). Description: Induction of apoptosis in human HL-60(TB) cells assessed as live cells at 0.294 uM after 24 hrs by Annexin V-FITC/propidium iodide staining based flow cytometry (reference value: 98.57%). Type of assay: functional.
Assay [18] deals with MOLT-4. Description: Induction of apoptosis in human MOLT4 cells assessed as increase in apoptotic cells at 0.43 uM after 24 hrs by Annexin V-FITC/propidium iodide staining based flow cytometry relative to control. It is filed as functional.
Assay [19] deals with MOLT-4. Description: Cell cycle arrest in human MOLT4 cells assessed as accumulation at G2/M phase at 0.43 uM after 24 hrs by propidium iodide staining based flow cytometry (reference value: 4.35%). It is filed as functional. Put shortly:
as §1

For assay [20], the system named is HL-60(TB). The assay is described as follows: Induction of apoptosis in human HL-60(TB) cells assessed as increase in apoptotic cells at 0.294 uM after 24 hrs by Annexin V-FITC/propidium iodide staining based flow cytometry relative to control. It is filed as functional.

Broadly, the IC50 is the concentration that inhibits the measured activity by half. Turning to `CCOC(=O)C1=C(C)NC(SCc2nnc(-c3ccc(Cl)cc3)o2)=NC1c1ccccc1Cl` (stereo unspecified), the figures for the IC50 in the assay on HL-60(TB) [1] and with MOLT-4 [2] were 193 µM and 255 µM, respectively.

As for `CCOC(=O)C1=C(C)NC(SCc2nnc(-c3ccccc3)o2)=NC1c1ccc(Cl)cc1` (stereo unspecified), the IC50 was 74.4 µM in the assay with HL-60(TB) [1] and 344 µM in the assay with MOLT-4 [2].

Turning to `CCOC(=O)C1=C(C)NC(SCc2nnc(-c3ccc(C)cc3)o2)=NC1c1ccc(Cl)cc1` (stereo unspecified), the IC50 in the assay with HL-60(TB) [1] is 220 µM; with MOLT-4 [2] it was 538 µM.

Consider `CCOC(=O)C1=C(C)NC(=S)NC1c1cccc(O)c1` (stereo unspecified) [MONASTROL], for which the Activity in the assay with MOLT-4 [3] was found to be 21.73%; in the assay on MOLT-4 [4], 8.63%; with HL-60(TB) [5], 0.63%; in the assay on HL-60(TB) [6] it was 6.89%; with MOLT-4 [7], 55.72%; in the assay on MOLT-4 [8], 1.03%. For the same compound, the Activity came to 3.19% in the assay with HL-60(TB) [9]; 61.23% in the assay with HL-60(TB) [10]; 4.21% with MOLT-4 [11]; 9.98% with HL-60(TB) [12]; 21.9% in the assay on HL-60(TB) [13]; 3.39% with MOLT-4 [14]. Besides, the Activity in the assay with HL-60(TB) [15] is recorded as 3.07%; in the assay with MOLT-4 [16] it was 89.2%; in the assay on HL-60(TB) [17], 90.89%; with MOLT-4 [19], 13.92%. Also, the IC50 in the assay on HL-60(TB) [1] was 0.147 µM; with MOLT-4 [2] it was 0.215 µM. For the same compound, the results for the “fold change (FC)” value with MOLT-4 [18] and with HL-60(TB) [20] were 10 and 5.1, respectively.
